Results from different studies.
Compare with care: the assays were run in different laboratories.
Organism: Plasmodium falciparum
Read-out: parasite growth

Compound | assay | test system | setting | IC50
CCN(CC)CCCC(C)Nc1ccnc2cc(Cl)ccc12 (stereo not shown) |  | D6 | blood stage | 0.014 µg/mL
C[C@@H]1CC[C@H]2[C@@H](C)C(=O)O[C@@H]3O[C@@]4(C)CC[C@@H]1[C@]32OO4 |  | W2 | 72 h, drug-resistant strain, blood stage | 0.0038 µg/mL
COC1=CC(c2cccn2C)=NC1=Cc1ccc(CCCCCCCCCC(C)O)[nH]1 (stereo not shown) |  | DD2 | drug-resistant strain, blood stage | > 2500 nM
NCCNc1nc2cc(Cl)ccc2n1Cc1ccccc1 |  | K1 | drug-resistant strain, blood stage | 339 nM
CCN(CC)CCCC(C)Nc1ccnc2cc(Cl)ccc12 (stereo not shown) |  | W2 | 72 h, drug-resistant strain, blood stage | 0.155 µg/mL
CCN(CC)CCCC(C)Nc1ccnc2cc(Cl)ccc12 (stereo not shown) |  | DD2 | drug-resistant strain, blood stage | 102 nM
Brc1ccc2c(c1)nc(C1CCNCC1)n2Cc1ccccc1 |  | K1 | drug-resistant strain, blood stage | 61 nM
CCN(CC)CCCC(C)Nc1ccnc2cc(Cl)ccc12 (stereo not shown) | ELISA | DD2 | drug-resistant strain, blood stage | 262 nM
CC(C)(C)C(O)C(Oc1ccc(-c2ccccc2)cc1)n1cncn1 (stereo not shown) | SYBR Green |  | blood stage | 8690 nM
CCCCCCCCCCOc1cc2c(O)c(C(=O)OCC)cnc2cc1OCC | SYBR Green | HB3 | blood stage | < 5.7 nM
CCN(CC)CCCC(C)Nc1ccnc2cc(Cl)ccc12 (stereo not shown) |  |  | blood stage | 10.9 nM
COC1=CC(c2ccc[nH]2)=NC1=Cc1ccc(CCCCCCCCCCCO)[nH]1 |  | DD2 | drug-resistant strain, blood stage | 36 nM
CCN(CC)CCCC(C)Nc1ccnc2cc(Cl)ccc12 (stereo not shown) | SYBR Green | W2 | drug-resistant strain, blood stage | 383 nM
COC1=CC(c2ccco2)=NC1=Cc1ccc(CCCCCCCCCC(C)O)[nH]1 (stereo not shown) |  | 7G8 | drug-resistant strain, blood stage | > 2500 nM
CCN(CC)CCCC(C)Nc1ccnc2cc(Cl)ccc12 (stereo not shown) |  | W2 | drug-resistant strain, blood stage | 0.15 µg/mL
CC1=C(C)C(c2ccc[nH]2)=NC1=Cc1ccc(CCCCCCCCCC(C)O)[nH]1 (stereo not shown) |  | DD2 | drug-resistant strain, blood stage | 1190 nM
NC(N)=NC(=O)c1cc(C#Cc2ccc(C(F)(F)F)c(C(=O)Nc3ccccn3)c2)cc(C(F)(F)F)c1 |  | K1 | drug-resistant strain, blood stage | 19 nM
COC1=CC(c2ccc[nH]2)=NC1=Cc1ccc(CCCCCCCCCCO)[nH]1 |  | DD2 | drug-resistant strain, blood stage | 80 nM
Clc1ccc2c(nc(N3CCNCC3)n2Cc2ccccc2)c1Cl |  | K1 | drug-resistant strain, blood stage | 32 nM
CCc1ccc(C2=NC(=Cc3ccc(CCCCCCCCCC(C)O)[nH]3)C(OC)=C2)[nH]1 (stereo not shown) |  | DD2 | drug-resistant strain, blood stage | 15 nM
CCN(CC)CCCC(C)Nc1ccnc2cc(Cl)ccc12 (stereo not shown) | imaging | W2 | 48 h, drug-resistant strain, blood stage | 0.234 µg/mL
CCN(CC)CCCC(C)Nc1ccnc2cc(Cl)ccc12 (stereo not shown) |  | DD2 | drug-resistant strain | 102 nM
COC1=CC(c2ccc[nH]2)=NC1=Cc1ccc(CCCCCCCCCCCCO)[nH]1 |  | 7G8 | drug-resistant strain, blood stage | 58 nM
OC(c1cc(C(F)(F)F)nc2c(C(F)(F)F)cccc12)C1CCCCN1 (stereo not shown) |  | 3D7 | blood stage | 4.8 nM
Clc1ccc2c(c1)nc(C1CCNCC1)n2Cc1ccccc1 |  | K1 | drug-resistant strain, blood stage | 76 nM
